ChEMBL document CHEMBL1125330, “N-substituted pyrazino[2,3-c][1,2,6]thiadiazine 2,2-dioxides. A new class of diuretics” (J Med Chem, 1992)

How the values were obtained:
Rattus norvegicus [1] = organism: Rattus norvegicus; settings: in vivo, po, 80 mg/kg
Rattus norvegicus [2] = test: Dose required to produce an excretion of 2 mequiv of Na+/kg bw/6h vs control groups; assay type: functional
Summary of the method: (§1)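 Male Sprague-Dawley rats (HC/CFY, 175-200 g), fasted and water-deprived 18 h before and during the test. Compound dosed by gavage in 1% carboxymethyl cellulose/0.1% Tween 80, then water load 2.5 mL/100 g bw po. Urine collected 6 h in metabolic cages; Na+ by flame photometry. Effective doses vs vehicle controls derived by linear regression of dose-response data.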

Rattus norvegicus [3] = organism: Rattus norvegicus; test: Dose required to produce increase in 50 % in urine production vs control groups; assay type: functional; settings: Rattus norvegicus, Urine
Summary of the method: as §1

Rattus norvegicus [4] = test: Post dosing time interval of maximum activity; assay type: functional
Summary of the method: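 Interval of peak activity taken from timed urine collections (0-1, 1-2, 2-3, 3-4, 4-6 h) after a single oral dose in water-loaded fasted rats, […]. Urine volume and Na+ excretion followed over time.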

Rattus norvegicus [5] = test: Mean urinary output in rats when compound administered at 0 mg/kg po and vehicle dosed at 0 umol/kg; assay type: ADME, organism-based, Urine; set-up: dose 0 mg/kg, route oral; settings: in vivo
Summary of the method: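 Water-loaded male Sprague-Dawley rats (HC/CFY, 175-200 g) fasted and without water for 18 h. Oral gavage of 2.5-160 mg/kg in 1% CMC with 0.1% Tween 80, then distilled water 2.5 mL/100 g po. Urine collected 6 h in metabolic cages, mean output in mL/6 h/kg bw. Unpaired Student t-test against vehicle; dose-response by linear regression.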

Rattus norvegicus [6] = organism: Rattus norvegicus; test: Dose required to produce increase in 200 % in urine production vs control groups; assay type: functional
Summary of the method: as §1

Rattus norvegicus [7] = test: Mean sodium excretion in rats when compound administered at 0 mg/kg po and vehicle dosed at 0 umol/kg; assay type: ADME, organism-based; set-up: dose 0 mg/kg, route oral; settings: in vivo
Summary of the method: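 Male Sprague-Dawley rats (HC/CFY, 175-200 g) fasted and water-deprived 18 h before and during the test. Dosed by gavage at 2.5-160 mg/kg in 1% carboxymethyl cellulose/0.1% Tween 80, 0.5 mL/100 g bw. Immediately hydrated with water (2.5 mL/100 g bw, po). Urine collected 6 h in metabolic cages; Na+ and K+ by flame photometry; mean mequiv/6 h/kg bw; nonpaired Student t-test.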

Rattus norvegicus [8] = test: Mean potassium excretion in rats when compound administered at 0 mg/kg po and vehicle dosed at 0 umol/kg; assay type: ADME, organism-based; set-up: dose 0 mg/kg, route oral; settings: in vivo
Summary of the method: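 Male Sprague-Dawley rats (HC/CFY, 175-200 g), no food or water for 18 h before and during the test. Single gavage dose (2.5-160 mg/kg; vehicle 1% carboxymethyl cellulose/0.1% Tween 80, 0.5 mL/100 g bw), then distilled water 2.5 mL/100 g bw po. Individual metabolic cages, 6 h urine. K+ by flame photometry, Cl- colorimetric, as mequiv/6 h/kg bw; unpaired Student t-test vs control.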

NS(=O)(=O)c1cc(C(=O)O)c(NCc2ccco2)cc1Cl [FUROSEMIDE]
V (Rattus norvegicus [1]): 75.5 ml 6hr-1 (kg of body weight)-1 | ED2 (Rattus norvegicus [2]): 12.95 mg/kg | ED50 (Rattus norvegicus [3]): 12.1 mg/kg | Time (Rattus norvegicus [4]): 1 h | V (Rattus norvegicus [5]): 24.04 ml 6hr-1 (kg of body weight)-1 | ED200 (Rattus norvegicus [6]): 70.59 mg/kg | Na (Rattus norvegicus [7]): 0.39 m equiv 6hr-1 kg-1 (body weight)-1 | K (Rattus norvegicus [8]): 0.47 m equiv 6hr-1 kg-1 (body weight)-1
